Source: PubChem BioAssay
In the library only some 5.4% were active in any assay of this set; here they are far more common.
PostGolgi ctrl – growth of the yeast control strain, post-Golgi counter-screen. efflux-deficient yeast background strain, growth absorbance A615, 16 h. inhibition, % at 10 µM. 98,000 tested, 5% active
HePTP inh – inhibitors of human HePTP phosphatase | P35236 | recombinant HePTP phosphatase activity, OD absorbance | inhibition, % at 20 µM | 110,000 tested, 0.64% active; in the data active = inhibition above about 50%;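 note: plate controls were vehicle for no effect and reference inhibitor for full effect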
Ecoli WT expand – growth inhibitors of E. coli BW25113 wild type; OD600 absorbance; AID 710; 98,000 tested, 0.15% active; growth inhibition, % at 100 µM;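 active = growth inhibition above about 50% at one test dose, limit read from the data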;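 note: growth measured after 20 h incubation at 37 °C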
PostGolgi yeast – growth inhibition of a yeast mutant, post-Golgi transport screen | inhibition, % at 10 µM | 98,000 tested, 0.9% active | post-Golgi transport phenotypic cell assay;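 note: yeast cells grown in 1536-well plates; yeast grown about 18 h at 30C before absorbance read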
tolC growth inh – E. coli tolC mutant growth inhibition | E. coli BW25113 tolC mutant growth, OD615 | growth inhibition, % at 10 µM (by protocol) | 65,000 tested, 2.2% active | AID 573;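 active = growth inhibition at or above a cutoff equal to the mean over every tested compound plus 3 SD, cut at about 60% in these data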;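 note: growth measured after 20 h incubation at 37 °C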
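Test system: E. coli BW25113 ΔtolC::kan bacteria | Medium: Kanamycin-containing LB broth (50 µg/mL) | Dosing: One dose of 10 µM final | Times: 20 h incubation with compound, 37 °C | Detection: Optical density read at 615 nm | Read-out basis: Percent growth inhibition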
PLAP act – human PLAP activation | P05187 | purified PLAP enzyme, luminescent substrate read-out; hits give high values | activation fold at 20 µM | 96,000 tested, 1.2% active; in the data active = activation fold above about 2
Target sequence (P05187 whole entry, looked up): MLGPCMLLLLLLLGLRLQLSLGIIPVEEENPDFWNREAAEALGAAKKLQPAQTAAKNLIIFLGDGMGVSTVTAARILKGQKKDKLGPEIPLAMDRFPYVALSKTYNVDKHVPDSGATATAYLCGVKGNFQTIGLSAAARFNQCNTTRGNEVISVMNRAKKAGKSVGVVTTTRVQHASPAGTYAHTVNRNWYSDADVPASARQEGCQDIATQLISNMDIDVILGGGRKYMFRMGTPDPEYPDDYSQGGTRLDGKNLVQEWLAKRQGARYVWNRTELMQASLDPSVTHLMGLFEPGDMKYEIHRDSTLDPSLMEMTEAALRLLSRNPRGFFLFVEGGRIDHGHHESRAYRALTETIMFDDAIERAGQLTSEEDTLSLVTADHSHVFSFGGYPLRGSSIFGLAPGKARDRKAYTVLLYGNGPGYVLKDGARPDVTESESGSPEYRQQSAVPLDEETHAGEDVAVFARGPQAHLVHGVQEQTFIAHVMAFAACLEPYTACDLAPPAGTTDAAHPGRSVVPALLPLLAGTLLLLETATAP
* = called active by the depositor; nt = no result given. Cut-off read from the data, not from the text of the source, unless noted: active = inhibition above about 30%; inactive = the rest.

SMILES | PostGolgi ctrl | HePTP inh | Ecoli WT expand | PostGolgi yeast | tolC growth inh | PLAP act
CNc1ccc([N+](=O)[O-])cc1N/C=C1\CCc2ccccc2C1=O | nt | 103.6* | nt | nt | nt | nt
COc1ccc(-c2c(C#N)c(N)nc3c2CCc2ccccc2-3)cc1OC | 43.8* | nt | -13.0 | -0.7 | nt | 1.5
CCC(C)C(NC(C)=O)C(=O)NC(=O)NC(c1ccccc1)c1ccccc1 (stereo unspecified) | 4.4 | nt | 2.0 | 1.9 | nt | 1.7
O=c1c2ccccc2nc(-c2ccco2)n1Cc1ccccc1 | 23.6 | -1.9 | -3.0 | 14.2 | -6.5 | 1
O=C(CCSc1nnc(-c2ccncc2)o1)Nc1ccccc1 | 2.8 | 13.2 | 0.0 | 1.4 | -5.8 | 1
CCCc1nn(-c2cc(Cl)ccc2OC)c2c1C(=O)CCC2 | 3.9 | nt | 6.0 | -0.5 | nt | 0.9
COc1ccccc1NC(=O)CN1CCC(C(=O)c2ccc(F)cc2)CC1 | 32.4* | nt | 5.0 | -5.3 | nt | 1.2
COc1cc2c(C(=O)Nc3ccc4c(c3)OCO4)cn(CC(C)C)c(=O)c2cc1OC | 1.1 | 5.5 | -1.0 | -2.8 | -8.1 | 2.4*
COc1ccc(-c2nnc3n2N=C(c2cccc(Br)c2)CS3)cc1OC | 8.2 | -1.6 | -7.0 | 0.0 | 2.0 | 0.9
Nn1c(Nc2ccccc2)nc2sc3c(c2c1=O)CCC3 | 30.8* | 6.0 | -2.0 | 11.4 | 13.5 | 1.7
COc1ccc(NS(=O)(=O)c2ccc3c(c2)Cc2ccccc2-3)cn1 | 64.6* | 9.2 | -9.0 | -2.4 | 100.0* | 0.8
NS(=O)(=O)c1ccc(N2N=C(c3ccccc3)CC2c2ccc(F)cc2)cc1 (stereo unspecified) | 50.2* | nt | -12.0 | 14.0 | nt | 1.7
Cc1cccc(-c2noc(-c3ccccc3C(=O)NCC3CCCO3)n2)c1 (stereo unspecified) | 30.6* | 7.5 | 4.0 | -3.5 | -11.0 | 1.1
Cc1sc(NC(=O)c2ccco2)nc1-c1ccc2c(c1)CC(C)N2C(=O)C1CC1 (stereo unspecified) | 32.5* | 6.9 | -10.0 | 2.7 | 26.3 | 1.4
Cc1cc(C)nc(N/N=C/c2cc3c(cc2[N+](=O)[O-])OCO3)n1 | nt | -18.3 | nt | nt | nt | nt
Cc1cccc(N2CCN(C(=O)Cn3cccc3)CC2)c1C | 8.3 | 1.5 | 6.0 | 4.0 | 14.1 | 1.3
CC(=O)Nc1ccc(NC(=O)c2cc(-c3ccccc3)nc3ccccc23)cc1 | nt | 2.6 | nt | nt | nt | nt
CCNC(=O)c1ccccc1-c1nc(-c2ccccc2Cl)no1 | -0.6 | 4.7 | 5.0 | 15.3 | -3.9 | 0.9
COc1ccc(-c2nc(-c3cccc(C)c3)nc(N3CCN(C)CC3)c2C#N)cc1 | 23.1 | nt | -5.0 | -2.8 | nt | 1
CC1(C)COC(c2cccn2Cc2ccc(F)cc2Cl)=N1 | 7.7 | nt | 8.0 | 9.6 | nt | 1
CCn1c(SCc2nc3sc(C(=O)O)c(C)c3c(=O)[nH]2)nc2ccccc21 | -0.1 | nt | 2.0 | 16.0 | nt | 2.3*
CN(C(=O)CN1CCC(NC(=O)C2CCCCC2)CC1)C1CCCCC1 | 1.6 | 1.3 | -3.0 | -1.0 | -7.7 | 2*
Cc1nonc1OC(C)CNc1ccc([N+](=O)[O-])cc1 (stereo unspecified) | 35.1* | nt | 7.0 | -1.1 | nt | 1
Cc1ccc(S(=O)(=O)N2CCCC(C(=O)N3CCCc4ccccc43)C2)cc1 (stereo unspecified) | 20.1 | nt | -8.0 | 0.3 | nt | 0.9
O=S(=O)(c1ccc(S(=O)(=O)N2CCN(Cc3ccccc3)CC2)cc1)N1CCOCC1 | -4.3 | 3.4 | 2.0 | -1.6 | -13.8 | 0.9
SMILES | PostGolgi ctrl | HePTP inh | Ecoli WT expand | PostGolgi yeast | tolC growth inh | PLAP act
O=C(NCN1CCCCC1)c1cnccn1 | 0.3 | 8.4 | 0.0 | 1.8 | -16.9 | 1.1
Clc1cccc(Cl)c1CSc1cc2c(nn1)-c1ccccc1CC2 | 4.5 | nt | -18.0 | -2.4 | nt | 0.9
O=C(NCC1COc2ccccc2O1)c1ccc(Cl)cc1 (stereo unspecified) | 25.2 | -3.7 | 4.0 | 58.0* | 22.7 | 0.8
COc1ccc(-c2cccc(C(=O)NCC(=O)O)c2)cc1 | 6.9 | nt | -13.0 | -6.9 | nt | 1.3
CC1CC(C)CN(c2ncc3c(n2)CC(c2ccccc2)CC3=O)C1 (stereo unspecified) | 50.0* | 11.1 | -11.0 | 5.0 | 34.8 | 1.4
O=c1ccsn1Cc1ccccc1 | -1.8 | 8.1 | 100.0* | -0.5 | 99.7* | 0.9
O=C(COC(=O)c1ccccc1Oc1ccccc1)NC1CCS(=O)(=O)C1 (stereo unspecified) | 12.6 | -2.5 | -4.0 | 8.3 | -9.9 | 0.9
O=C(NCc1ccccn1)c1ccc([N+](=O)[O-])cc1 | nt | -9.6 | nt | nt | nt | nt
COc1ccc(C/C(O)=C(\C#N)c2nc3ccccc3s2)cc1 | -2.9 | -1.1 | -7.0 | -2.3 | 74.0* | 0.9
CC(C)(C)OC(=O)N[C@@H](Cc1ccccc1)c1nnc(SCC(=O)c2ccc(Cl)cc2)o1 | 8.4 | nt | 1.0 | -1.4 | nt | 0.9
COc1ccccc1-c1cc(C(=O)N2CCN(c3ccccc3OC)CC2)no1 | 37.6* | 4.8 | -8.0 | 3.9 | 63.5* | 1.5
CCOc1ccccc1OC(=O)c1ccco1 | 35.9* | 3.7 | 9.0 | -2.2 | -7.8 | 1
CCOC(=O)c1ccc(N2NC(=O)/C(=C/c3ccc(-c4ccc(Cl)c(C(=O)O)c4)o3)C2=O)cc1 | nt | 50.6* | nt | nt | nt | nt
COc1ccc(S(=O)(=O)N2CCCC(C(=O)N3CCCCCC3)C2)cc1 (stereo unspecified) | 66.2* | 8.7 | 5.0 | -3.5 | -1.0 | 1.6
Cc1nnc(-c2cccc(Br)c2)c2cn(-c3ccccc3Cl)nc12 | 27.2 | nt | 6.0 | 102.0* | nt | 1.1
CC(=O)Nc1cc(-c2ccc(C)cc2)nn1Cc1ccccc1 | nt | 104.2* | nt | nt | nt | nt
CCCC(=O)c1ccc(N2CCCCCC2)c(F)c1 | 2.1 | 7.5 | -8.0 | -1.4 | 67.7* | 1.1
O=C(NN1C(=O)/C(=C/c2ccc(Cl)cc2Cl)SC1=S)c1ccccc1Cl | nt | 1.0 | nt | nt | nt | nt
O=C(NNC(=O)C1CCCO1)c1ccc(Cl)cc1 (stereo unspecified) | 3.3 | -1.8 | -2.0 | -18.5 | nt | 2.2*
O=C(NC1CC2CCCC(C1)N2Cc1ccco1)NC12CC3CC(CC(C3)C1)C2 (stereo unspecified) | 7.7 | 5.4 | 2.0 | -3.6 | -4.2 | 2.2*
COc1ccc(CCNc2cc(-c3ccccc3)nc3ncnn23)cc1 | 4.3 | nt | 5.0 | 8.7 | nt | 0.8
CCOc1ccccc1C1C(C#N)=C(N)Nc2onc(-c3ccccc3)c21 (stereo unspecified) | -2.2 | -2.5 | 0.0 | -2.9 | 14.6 | 1
O=C(OCC(=O)c1cccs1)c1cccc(C(=O)OCC(=O)c2cccs2)n1 | 3.9 | nt | -4.0 | 2.9 | nt | 0.8
CN1CCN(C(c2ccc(F)cc2)c2nnnn2Cc2cccs2)CC1 (stereo unspecified) | 4.8 | 3.4 | -5.0 | 2.5 | -14.1 | 1.6
COc1ccc(C(=O)ON=C2CCN(c3ccc([N+](=O)[O-])cc3)CC2)cc1 | 35.8* | nt | -4.0 | 5.5 | nt | 0.7
SMILES | PostGolgi ctrl | HePTP inh | Ecoli WT expand | PostGolgi yeast | tolC growth inh | PLAP act
CC1CCN(C(=O)C2CCN(S(=O)(=O)c3cccc4nonc34)CC2)CC1 | 31.5* | nt | 0.0 | 8.1 | nt | 1.2
Cn1c(=O)c2c(-c3ccccc3)n3c4ccccc4ncc3c2n(C)c1=O | nt | 5.0 | nt | nt | 2.8 | nt
CCc1c(C)sc(NC(=O)OC)c1C(N)=O | 1.7 | nt | 2.0 | 3.0 | nt | 1
C=CCNC(=O)/C(=C/c1ccco1)NC(=O)c1ccc(Br)o1 | 0.0 | nt | 2.0 | 4.2 | nt | 1.1
COc1ccc(C(CNC(=O)c2ccc(-n3cnnn3)cc2)N2CCOCC2)cc1 (stereo unspecified) | 25.2 | 5.8 | -7.0 | 9.9 | -11.2 | 1.1
CC1CC2=C(NC(=S)NC2c2ccc(F)cc2)/C(=C/c2ccc(F)cc2)C1 (stereo unspecified) | 38.9* | nt | -8.0 | -2.5 | nt | 0.9
